Assay outcomes from PubChem.
Hits are enriched below; roughly 1.5% of the tested compounds scored in any of these assays.
APJ agonist = activates the human apelin receptor APJ | CHO-K1 APJ PathHunter beta-arrestin, luminescence; 0% DMSO wells, 100% apelin | 0.11% of 330,000 active | AID 2520 | activation, % at 20 µM | P35414;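 active = activation more than six SD over the plate average, tested at 20 µM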
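Test system – PathHunter CHO-K1 APJ (AGTRL-1) beta-arrestin reporter cells · Input – 1000 cells/well · Compound – single test compound dose, 20 µM final, 1% DMSO · Times – compound stimulation 90 min at 25 °C, detection 60 min · Technique – beta-gal luminescence · Read-out basis – APJ–arrestin association signal · Control set – negative DMSO alone, positive Apelin-13 at 10 nM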
HTR2A ag = agonists of mouse serotonin 5-HT2A receptor (HTR2A); activation, % at 7.6 µM; CHO-K1 mHTR2A beta-arrestin complementation, luminescence; percent of 30 µM serotonin response; AID 624169; 0.66% of 360,000 active; P35363;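 active = activation above a run cutoff, the mean activation of all tested compounds plus 3 SD, cut at about 14% in these data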
NTR1 ag = NTR1 (human) agonism | 0.17% of 330,000 active | AID 493036 | P30989 | activation, % at 20 µM | NTR1-U2OS beta-arrestin-GFP spot imaging, agonist mode;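 active = activation at or above 40% of the spot to cytoplasm intensity ratio, with at least 20 cells analyzed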
Target sequence (P30989 whole entry, looked up): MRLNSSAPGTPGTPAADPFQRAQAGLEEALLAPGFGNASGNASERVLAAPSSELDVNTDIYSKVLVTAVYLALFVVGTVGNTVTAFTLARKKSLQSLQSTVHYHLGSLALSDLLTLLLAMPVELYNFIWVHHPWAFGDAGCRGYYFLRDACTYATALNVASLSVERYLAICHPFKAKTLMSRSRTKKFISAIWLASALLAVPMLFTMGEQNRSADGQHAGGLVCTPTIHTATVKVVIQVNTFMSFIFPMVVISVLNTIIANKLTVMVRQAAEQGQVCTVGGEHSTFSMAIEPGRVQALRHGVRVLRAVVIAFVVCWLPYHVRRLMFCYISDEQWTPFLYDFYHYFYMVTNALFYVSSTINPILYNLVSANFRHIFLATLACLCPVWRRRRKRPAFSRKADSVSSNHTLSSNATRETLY
CCR6 antagonist = CCR6 (human) receptor antagonism; CHO-K1 CCR6 PathHunter beta-arrestin, luminescence, CCL20-stimulated; 0.49% of 340,000 active; P51684; inhibition, % at 20 µM; AID 493098;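 active = compounds whose inhibition of the agonist-driven luminescence signal at 20 µM reaches about 50%, limit read from the data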;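 also: cells stimulated with CCL20 at 14 nM final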
APJ antag = antagonists of human APJ apelin receptor; P35414; CHO-K1 APJ beta-arrestin complementation, luminescence; inhibition, % at 20 µM; 0.32% of 330,000 active; AID 2521;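 active = inhibition above about 40% at 20 µM, limit read from the data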;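 also: cells challenged with 10 nM apelin-13 agonist together with compound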
CXCR6 inh = blocks human CXCR6 beta-arrestin recruitment; inhibition, % at 20 µM; 0.36% of 360,000 active; CHO-K1 PathHunter CXCR6 beta-arrestin, luminescence; AID 602244; in the data active = inhibition above about 34%, passing the limit was not always enough;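 also: antagonist mode with CXCL16 agonist at 10 nM final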
CXCR6 confirm = CXCR6 antagonism confirmation, single concentration; 65% of 700 active; CHO-K1 CXCR6 PathHunter beta-arrestin, luminescence; AID 602409; inhibition, % at 20 µM; shares compounds with CXCR6 inh;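 active = mean inhibition over four retests above 40%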;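 also: receptor stimulated with 10 nM CXCL16 agonist; beta-galactosidase fragment complementation upon beta-arrestin recruitment to receptor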
Large screens that a line does not name were inactive (follow-up assays come after a bar, where shown).

CCCCn1c(N)c(N(CC(C)C)C(=O)CSC(C)C(=O)Nc2cc(C)on2)c(=O)[nH]c1=O (centres undefined)	none
Cc1nc2c(OCc3ccc(C(F)(F)F)cc3)cccn2c1N(C)CC1CC1	CXCR6 inh 47 (no result: APJ agonist, NTR1 ag, CCR6 antagonist, APJ antag) | CXCR6 confirm inactive
Nc1nc2ccc([N+](=O)[O-])cc2[nH]1	none
CCOC(=O)c1sc2nc(SCC#N)n(CC3CCCO3)c(=O)c2c1C (centres undefined)	CXCR6 inh 61 | CXCR6 confirm inactive
Fc1ccc(Sc2nc(-c3ccccc3)nnc2C(F)(F)F)cc1	CCR6 antagonist 50, CXCR6 inh 45 | CXCR6 confirm 63
FC(F)(F)c1ccccc1CNCc1ccc2c(c1)OCO2	none
CCC(C)(C)C1CCC2(CC1)NC(=O)N(CC(=O)N1CCN(S(=O)(=O)c3cc(C)ccc3C)CC1)C2=O (centres undefined)	none
C=C1C(=O)c2sccc2C(c2ccc(OC)c(OC)c2)C1COC(C)=O (centres undefined)	CCR6 antagonist 92, CXCR6 inh 94 (no result: APJ agonist, NTR1 ag, APJ antag) | CXCR6 confirm 97
Cc1ccc(S(=O)(=O)ON2C(=O)c3ccccc3C2=O)c(C)c1	CCR6 antagonist 61, CXCR6 inh 67 (no result: APJ agonist, NTR1 ag, APJ antag) | CXCR6 confirm inactive
CC1(C)Cc2ccccc2C(NNC(=O)c2ccccn2)=N1	CXCR6 inh 45 | CXCR6 confirm 41
CCc1ccccc1OCC(=O)Nc1nc(-c2cccnc2)cs1	CCR6 antagonist 76, CXCR6 inh 51 | CXCR6 confirm 64
Cc1ccc(S(=O)(=O)NCCC(=O)OCC(=O)NC(=O)c2cccn2C)cc1	none
O=C1Nc2ccccc2/C1=C/c1cnc(-c2ccccc2)[nH]1	none
CC1(C)Cc2ccccc2C(NNC(=O)c2ccccc2)=N1	none
Cc1ccc(NC(=O)c2cc(N3C(=O)C=CC3=O)ccc2N2CCOCC2)cc1Cl	CCR6 antagonist 97, CXCR6 inh 60 (no result: APJ agonist, NTR1 ag, APJ antag) | CXCR6 confirm inactive
Cc1cc(C)c(OCC(=O)Nc2nc(-c3ccccn3)cs2)c(C)c1	CXCR6 inh 52 (no result: CCR6 antagonist) | CXCR6 confirm inactive
CCOC(=O)C1(C)CCCN(C(=O)c2ccc(F)cc2Cl)C1 (centres undefined)	none (no result: APJ agonist, NTR1 ag, CCR6 antagonist, APJ antag)
CC1(OC(=O)C2CCCC2)C(=O)C=C2C=C(c3ccsc3)N(c3ccccc3)C=C2C1=O (centres undefined)	none
CC(C(Sc1ccccc1N)c1ccccc1)[N+](=O)[O-] (centres undefined)	CXCR6 inh 30 | CXCR6 confirm inactive
Cc1ccccc1NC(=O)C1CCN(C(=O)N2CCOc3ccccc32)CC1	none
C=CCN1C(=O)c2ccc(C(=O)N(C)CC(=O)Nc3cccc(F)c3)cc2C1=O	none
Nc1cc(=O)[nH]c(SCC(=O)Nc2ccc(Cl)c(Cl)c2)n1	CXCR6 inh 43 | CXCR6 confirm inactive
O=C(CNCc1cccs1)Nc1ccc(N2CCCCCC2)cc1	none
Cc1c(NC(=O)CN2C(=O)c3ccccc3C2=O)c(=O)n(-c2ccccc2)n1C	none
COC(=O)CCCC1=CC2=CC(=O)C(C)(OC(=O)c3cccs3)C(=O)C2=CN1C1CC1 (centres undefined)	none
Cn1cc(C(CO)Cc2ccccc2)c2ccccc21 (centres undefined)	none
COc1ccc(C[C@@H]2OC3(C=CC(=O)C=C3)O[C@H]2Cc2ccc(OC)cc2)cc1	CCR6 antagonist 107, CXCR6 inh 83 (no result: APJ agonist, NTR1 ag, APJ antag) | CXCR6 confirm 84
COc1cccc(-c2nnc(NC(=O)c3ccc(Cl)s3)o2)c1	CXCR6 inh 55 (no result: CCR6 antagonist) | CXCR6 confirm 46
C=CC[C@H](CC(=O)N(CCO)Cc1ccccc1)C(=O)NC[C@H](OC(=O)[C@@H](CC=C)Cc1ccc(F)cc1)c1ccccc1	CXCR6 inh 48 | CXCR6 confirm inactive
CC1CCC(CC(=O)O)(C(=O)O)CC1 (centres undefined)	none (no result: APJ agonist, NTR1 ag, APJ antag)
COC(=O)c1sc(NC(=O)c2ccco2)nc1C	none
COc1ccc(NC(=O)CCCOc2ccc(Cl)c(C)c2)cc1S(=O)(=O)N1CCOCC1	none
Cn1c(=O)c2cc3ccccc3nc2n(C)c1=O	none
COc1ccc(CCNC(=O)COC(=O)Cc2ccc(OC)cc2)cc1	CXCR6 inh 63 | CXCR6 confirm inactive
Cc1cccc(C)c1NC(=S)NNc1ncc(C(F)(F)F)cc1Cl	none
COC(=O)C1=C(C)N(Cc2ccc(C)cc2)C(=O)/C1=C\c1cc(OC)c(OC)c(OC)c1	none
CC(C)CC1C(=O)N(Cc2cn(CC3CCCCC3)nn2)CCS(=O)(=O)N1Cc1ccc(-c2ccc(Cl)c(Cl)c2)cc1 (centres undefined)	CXCR6 inh 104 (no result: APJ agonist, NTR1 ag, CCR6 antagonist, APJ antag) | CXCR6 confirm inactive
CCN1CCN(c2nc(Nc3ccc(NC(C)=O)cc3)nc(Nc3ccc(NC(C)=O)cc3)n2)CC1	none
COc1ccc(N2C(=O)CC(Cc3ccccc3)C2=O)cc1 (centres undefined)	none
O=C(CSc1nnc(-c2ccco2)n1-c1ccccc1)N1CCOCC1	CXCR6 inh 63 | CXCR6 confirm inactive
O=C1c2cccc3c([N+](=O)[O-])ccc(c23)C(=O)N1c1ccccn1	CXCR6 inh 52 (no result: CCR6 antagonist) | CXCR6 confirm 52
CNc1ccccc1C(=O)OCC(=O)c1ccc(F)cc1	none
C=CC[C@@H](CC(=O)N(CCO)Cc1ccccc1)C(=O)N[C@@H](COC(=O)[C@@H](CC=C)Cc1ccc(F)cc1)Cc1ccccc1	CXCR6 inh 42 | CXCR6 confirm inactive
O=C(Nc1cccc(N2C(=O)C=CC2=O)c1)c1cccs1	CXCR6 inh 77 (no result: CCR6 antagonist) | CXCR6 confirm inactive
Cc1cccc(-c2noc(CN(C)C(=O)c3ccc4c(c3)OCO4)n2)c1	none
CCC1CCCCN1S(=O)(=O)c1ccc(NC(=O)c2ccncc2)cc1 (centres undefined)	none
COc1cccc(CCNC(=O)CCCC(=O)c2ccccc2)c1	none
C[n+]1ccc(/C=N/Nc2nc(Cl)c(C#N)c(Cl)c2Cl)cc1	CCR6 antagonist 56, CXCR6 inh 42 | CXCR6 confirm 52
Cc1occc1C(=O)NNC(=S)NC(=O)COc1ccc(Cl)cc1Cl	CXCR6 inh 42 | CXCR6 confirm inactive
CC(Oc1ccc(F)cc1)C(=O)Nc1nc(-c2ccccn2)cs1 (centres undefined)	CCR6 antagonist 71, CXCR6 inh 67 | CXCR6 confirm 87
O=C(C#Cc1ccccc1)c1ccccc1	CXCR6 inh 71 (no result: APJ agonist, NTR1 ag, CCR6 antagonist, APJ antag) | CXCR6 confirm 72
CC(C)(C)NC(=O)NC(=O)COC(=O)c1c(F)cccc1Cl	CXCR6 inh 40 | CXCR6 confirm inactive
FC(F)Oc1ccccc1/C=N/n1cnc2ccccc21	CXCR6 inh 50 | CXCR6 confirm inactive
